From ChEMBL document CHEMBL3588752, “Synthesis and in Vitro Anticancer Activity of the First Class of Dual Inhibitors of REV-ERBβ and Autophagy” (J Med Chem, 2015)
Calls of active or inactive are those of the source. The rule behind the calls is not given here.

Legend:
BT-474 [1] = assay: Cytotoxicity against human BT474 cells assessed as reduction in cell number incubated for 72 hrs; type: functional, cell-based; conditions: BT-474, 72 h
Outline: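 Cells seeded at 2000/well and left overnight, then exposed 72 h to seven 3-fold serial dilutions from 100 µM. Cell number read by CyQUANT DNA dye (independent of metabolism), relative to vehicle as 100%. BT-474 grown in high-glucose DMEM, 4 mM L-glutamine, 10% FBS, 0.25 mM pyruvate.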

[2] = Inhibition of cell proliferation of PDAC cells (unknown origin); type: functional, cell-based
LNCaP [3] = assay: Cytotoxicity against human LNCAP cells assessed as reduction in cell number incubated for 72 hrs; type: functional, cell-based
Outline: (§1)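 RPMI-1640 with 4 mM L-glutamine and 10% FBS for culture. 2000 cells/well seeded overnight, then 72 h exposure to seven 3-fold dilutions (top 100 µM; top 900 µM for the reference autophagy inhibitor in MDA-MB-361). Cell number by CyQUANT relative to vehicle. IC50 from concentration–response curves, mean ± SEM, n ≥ 6.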

HepG2 [4] = assay: Reduction in GFP expression in human HepG2 cells transfected with plasmids co-expressing GFP and shRNAs against REV-ERBbeta followed by compound treatment 24 hrs post-transfection and measured 48 hrs post dose; type: functional, cell-based
[5] = Inhibition of cell proliferation of breast cancer cells (unknown origin); type: functional, cell-based; conditions: Cancer cell lines
HepG2 [6] = assay: Cytotoxicity against human HepG2 cells assessed as reduction in cell number incubated for 72 hrs; type: functional, cell-based; conditions: HepG2, 72 h
Outline: (§2)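 Grown in high-glucose DMEM with 4 mM L-glutamine, 10% FBS and 0.5 mM sodium pyruvate. Seeded at 2000 cells/well overnight, then treated 72 h with seven 3-fold dilutions from 100 µM. Cell number by CyQUANT, % of vehicle. IC50 by log(inhibitor)–response fit, mean ± SEM, n ≥ 6.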

MCF7 = assay: Cytotoxicity against human MCF7 cells assessed as reduction in cell number incubated for 72 hrs; type: functional, cell-based; conditions: MCF7, 72 h; outline: as §2
[7] = Reduction in GFP expression in human SKBR3 cells transfected with plasmids co-expressing GFP and shRNAs against REV-ERBbeta followed by compound treatment 24 hrs post-transfection and measured 48 hrs post dose; type: functional, cell-based; conditions: SK-BR-3
LNCaP [8] = assay: Reduction in GFP expression in human LNCAP cells transfected with plasmids co-expressing GFP and shRNAs against REV-ERBbeta followed by compound treatment 24 hrs post-transfection and measured 48 hrs post dose; type: functional, cell-based
[9] = Cytotoxicity against human SKBR3 cells assessed as reduction in cell number incubated for 72 hrs; type: functional, cell-based; conditions: SK-BR-3, 72 h
Outline: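 McCoy's medium plus 10% FBS; 2000 cells/well, overnight attachment, 72 h treatment with seven 3-fold dilutions from 100 µM (900 µM top for the reference autophagy inhibitor). CyQUANT cell number as % of vehicle. IC50 by log(inhibitor)–response fitting, mean ± SEM of ≥6 experiments.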

MDA-MB-361 = assay: Cytotoxicity against human MDA-MB-361 cells assessed as reduction in cell number incubated for 72 hrs; type: functional, cell-based; conditions: MDA-MB-361, 72 h; outline: as §1
[10] = Inhibition of cell proliferation of lung cancer cells (unknown origin); type: functional, cell-based; conditions: Cancer cell lines
HMEC = assay: Cytotoxicity against HMEC cells assessed as reduction in cell number incubated for 72 hrs; type: cell-based; conditions: Homo sapiens
[11] = target: T1, Nuclear receptor subfamily 1 group D member 2 (Homo sapiens) (UniProt Q14995); assay: Inhibition of REV-ERBbeta in human BT474 cells assessed as increase in BMAL1 expression at 10 uM incubated for 16 hrs by immunoblot method; conditions: BT-474
T1 sequence (whole entry): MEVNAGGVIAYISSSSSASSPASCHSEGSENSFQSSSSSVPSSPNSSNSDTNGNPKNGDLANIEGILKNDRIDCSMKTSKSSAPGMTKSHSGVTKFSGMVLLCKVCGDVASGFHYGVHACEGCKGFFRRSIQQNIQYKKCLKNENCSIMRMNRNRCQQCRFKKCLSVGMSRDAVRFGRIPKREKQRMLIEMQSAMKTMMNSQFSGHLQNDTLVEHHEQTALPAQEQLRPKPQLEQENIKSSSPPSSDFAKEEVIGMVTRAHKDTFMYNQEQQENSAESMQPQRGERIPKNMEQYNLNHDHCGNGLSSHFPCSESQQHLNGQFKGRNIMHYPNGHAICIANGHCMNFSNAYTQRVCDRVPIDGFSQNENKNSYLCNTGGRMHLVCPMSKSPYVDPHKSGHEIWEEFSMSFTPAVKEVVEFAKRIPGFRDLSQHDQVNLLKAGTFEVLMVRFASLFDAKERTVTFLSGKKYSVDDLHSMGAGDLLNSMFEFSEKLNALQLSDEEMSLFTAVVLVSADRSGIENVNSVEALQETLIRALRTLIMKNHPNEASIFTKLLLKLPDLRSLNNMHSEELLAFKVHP

[12] = Toxicity against human BT474 cells assessed as reduction in cell number at 10 uM incubated for 16 hrs; type: cell-based; conditions: bt-474, 16 h
BT-474 [13] = assay: Lysosomotropic activity in human BT474 cells assessed as […] incubated for 24 hrs by lysosomotropy assay; type: functional, cell-based; conditions: BT-474, 24 h
Outline: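 Seeded at 2000 cells/well overnight, then treated. Lysosomal staining (LysoTracker fluorescence) measured 24 h post-treatment. IC50 from concentration–response plots, mean ± SEM, N ≥ 6.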

BT-474 [14] = assay: Inhibition of autophagy in human BT474 cells assessed as increase in LC3-II protein levels at 10 uM by immunoblot method; type: functional, cell-based
Outline: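 BT-474 exposed 4 h at 10 µM. Protein extracted in RIPA buffer and immunoblotted for LC3B and GAPDH in TBS-T with 5% BSA. HRP secondary at 1:20000, ECL detection. Band densitometry reported as LC3B/GAPDH ratio.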

[15] = target: T1, Nuclear receptor subfamily 1 group D member 2 (Homo sapiens); assay: Inhibition of REV-ERBbeta (unknown origin) expressed in HEK293 cells incubated for 24 hrs assessed as inhibition of receptor-mediated transcriptional repression by REV-ERB luciferase reporter assay; type: cell-based
Outline: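 HEK-293 co-transfected with a REV-ERBβ expression plasmid and a reporter with two REV-ERB response elements driving Cypridina luciferase. Compounds added the next day; luciferase activity read after 24 h. IC50 from concentration–response plots, mean ± SEM, N ≥ 6.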

Structure (SMILES)	IC50 (BT-474 [1]) [µM]	IC50 (HMEC) [µM]	other results
CN1CCN(Cc2ccc(CNC3(c4ccccc4F)CCCC3)cc2)CC1	> 100		
CCN(CC)CCCC(C)Nc1ccnc2cc(Cl)ccc12 (racemic) [CHLOROQUINE]			IC50 [2]: 10 µM; IC50 (LNCaP [3]): 32.9 µM; Activity (HepG2 [4]): Active; IC50 [5]: > 100 µM; IC50 (HepG2 [6]): 25 µM; IC50 (MCF7): 23.4 µM; Activity [7]: Active; Activity (LNCaP [8]): Active; IC50 [9]: 50.4 µM; IC50 (MDA-MB-361): 97 µM; IC50 [10]: > 100 µM
CN1CCN(Cc2ccccc2CNC2(c3ccccc3F)CCCC2)CC1	> 100		
CC1CCC(Cc2cccc(CNC3(c4ccccc4F)CCCC3)c2)CC1 (mixture of isomers)	> 100		
CN1CCN(Cc2cccc(CNC3(c4ccccc4F)CCCC3)c2)CC1	34	> 100	
Oc1ccc(CNC2(c3ccccc3F)CCCC2)cc1CN1CCN(Cc2ccccc2)CC1	34.7	> 100	
CC(=O)N1CCN(Cc2cc(CNC3(c4ccccc4F)CCCC3)ccc2O)CC1	> 100		
CN1CCN(Cc2cc(CNC3(c4ccc(F)cc4)CCCC3)ccc2O)CC1	9.41	> 100	inhibition [11]: Active; Activity [12]: Non-toxic; IC50 (BT-474 [13]): 10 µM; inhibition (BT-474 [14]): Active; inhibition [15]: Active
CN1CCN(Cc2cc(CNC3(c4ccccc4)CCCC3)ccc2O)CC1	27.5	> 100	
Oc1ccc(CNC2(c3ccccc3F)CCCC2)cc1CN1CCNCC1	31.9	> 100	
CN1CCC(Cc2cccc(CNC3(c4ccccc4F)CCCC3)c2)CC1	15.5	> 100	inhibition [11]: Active; Activity [12]: Non-toxic; IC50 (BT-474 [13]): 10 µM; inhibition (BT-474 [14]): Active; inhibition [15]: Active
Oc1ccc(CNC2(c3ccccc3F)CCCC2)cc1CN1CCOCC1	> 100		
CCN1CCN(Cc2cc(CNC3(c4ccccc4F)CCCC3)ccc2O)CC1	39.3	> 100	
CN1CCN(Cc2cc(CN(C)C3(c4ccccc4F)CCCC3)ccc2O)CC1	> 100		
Oc1ccc(CNC2(c3ccccc3F)CCCC2)cc1CN1CCN(c2ccccc2)CC1	37.8	> 100	
